Source: ChEMBL document CHEMBL5608194, “Novel neuroprotective 5,6-dihydropyrido[2',1':2,3]imidazo[4,5-c]quinoline derivatives acting through cholinesterase inhibition and CB2 signaling modulation” (Eur J Med Chem, 2024)
The source made the active and inactive calls. The calls are words filed in the database; no cut-off is given here.

Legend:
SH-SY5Y [1] = experiment: Inhibition of MPP+ induced mitochondrial superoxide radical production in human SH-SY5Y cells at 10 uM incubated for 24 hrs by MitoSOX staining based microplate reader assay (reference value: 100%); type: functional
How it was run: (§1)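 Neuron-like SH-SY5Y (20 000 cells/well) co-treated with 5 mM MPP+ and compound for 24 h; plates centrifuged, medium replaced by 5 μM MitoSOX in HBSS, 30 min at 37 °C, fluorescence 500/580 nm; MPP+ signal set to 100 %; triplicates on at least four independent days.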

Acetylcholinesterase = Acetylcholinesterase (Electrophorus electricus, UniProt O42275); experiment: Inhibition of electric eel AChE using acetylthiocholine as substrate by Ellman's method
Chain of Acetylcholinesterase (O42275 whole entry): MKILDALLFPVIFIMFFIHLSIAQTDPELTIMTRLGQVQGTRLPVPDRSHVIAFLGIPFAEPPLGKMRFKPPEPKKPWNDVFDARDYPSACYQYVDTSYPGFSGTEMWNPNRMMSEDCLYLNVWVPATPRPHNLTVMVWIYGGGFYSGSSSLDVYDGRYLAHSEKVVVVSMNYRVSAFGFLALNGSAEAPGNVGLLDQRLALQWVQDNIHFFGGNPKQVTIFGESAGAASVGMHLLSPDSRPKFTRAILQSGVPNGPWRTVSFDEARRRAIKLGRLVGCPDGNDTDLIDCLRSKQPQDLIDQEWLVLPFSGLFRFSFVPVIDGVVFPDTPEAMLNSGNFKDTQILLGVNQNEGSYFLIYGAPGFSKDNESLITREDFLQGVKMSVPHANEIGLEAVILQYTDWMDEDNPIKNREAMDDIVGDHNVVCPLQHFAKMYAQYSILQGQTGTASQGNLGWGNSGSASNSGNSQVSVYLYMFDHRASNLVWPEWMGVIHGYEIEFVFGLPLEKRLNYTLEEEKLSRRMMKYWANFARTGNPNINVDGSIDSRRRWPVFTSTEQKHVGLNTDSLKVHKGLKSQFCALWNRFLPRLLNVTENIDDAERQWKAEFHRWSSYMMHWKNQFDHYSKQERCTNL

SH-SY5Y [2] = experiment: Neuroprotective activity against MPP+ induced cell death in human SH-SY5Y cells assessed as cell death at 10 uM by YOPRO-1 staining based assay; type: functional
How it was run: (§2)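 Neuron-like SH-SY5Y co-treated with compound and 5 mM MPP+ for 24 h; centrifuged at 500 × g, medium replaced by 1 μM YO-PRO1 in PBS for 15 min at room temperature; fluorescence 488/530 nm; MPP+ signal set to 100 %; triplicates on at least three independent days.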

SH-SY5Y [3] = experiment: Neuroprotective activity against ATRA-differentiated and MPP+ induced cell death in human SH-SY5Y cells assessed as cell death at 1 uM incubated for 24 hrs by propidium iodide staining based fluorescence assay (reference value: 100%); type: functional
How it was run: (§3)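 ATRA-differentiated SH-SY5Y co-treated with compound and 5 mM MPP+ for 24 h; cell death by propidium iodide fluorescence, MPP+-treated signal set to 100 %.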

SH-SY5Y [4] = experiment: Neuroprotective activity against ATRA-differentiated and MPP+ induced cell death in human SH-SY5Y cells assessed as cell death at 10 uM by LDH release assay (reference value: 100%); type: functional
How it was run: (§4)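 ATRA-differentiated SH-SY5Y co-treated with 5 mM MPP+ and compound; cell death by commercial LDH release kit; MPP+ value set to 100 %; triplicates on at least three independent days.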

SH-SY5Y [5] = experiment: Neuroprotective activity against ATRA-differentiated and 3-NPA induced cell death in human SH-SY5Y cells assessed as cell death at 0.1 uM incubated for 48 hrs by propidium iodide staining based fluorescence assay (reference value: 100%); type: functional
How it was run: (§5)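 ATRA-differentiated SH-SY5Y co-treated with compound and 20 mM 3-nitropropionic acid for 48 h; cell death by propidium iodide fluorescence, 3-NPA-treated signal set to 100 %.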

SH-SY5Y [6] = experiment: Neuroprotective activity against ATRA-differentiated and 3-NPA induced cell death in human SH-SY5Y cells assessed as cell death at 10 uM incubated for 48 hrs by propidium iodide staining based fluorescence assay (reference value: 100%); type: functional; how it was run: as §5
SH-SY5Y [7] = experiment: Neuroprotective activity against ATRA-differentiated and MPP+ induced cell death in human SH-SY5Y cells assessed as cell death at 1 uM by LDH release assay (reference value: 100%); type: functional; how it was run: as §4
SH-SY5Y [8] = experiment: Neuroprotective activity against ATRA-differentiated and MPP+ induced cell death in human SH-SY5Y cells assessed as cell death at 0.1 uM incubated for 24 hrs by propidium iodide staining based fluorescence assay (reference value: 100%); type: functional; how it was run: as §3
[9] = Selectivity index, ratio of IC50 for electric eel AChE to IC50 for equine serum BChE
How it was run: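 Ratio of IC50 values from modified Ellman spectrophotometric assays with electric eel AChE and equine serum BChE. Each used enzyme at 0.2 U/mL final, acetylthiocholine or butyrylthiocholine at 40 μM, and DTNB at 100 μM. Inhibitors were dissolved in DMSO, diluted in water, and tested at five concentrations in triplicate. IC50 came from regression of v0/vi against inhibitor concentration.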

SH-SY5Y [10] = experiment: Inhibition of MPP+ induced superoxide radical production in ATRA-differentiated human SH-SY5Y cells at 1 uM incubated for 24 hrs by MitoSOX staining based confocal laser scanning microscopy; type: functional, cell-based
How it was run: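 50 000 cells seeded on chamber slides, ATRA-differentiated, co-treated with 5 mM MPP+ and compound for 24 h, then stained with MitoSOX and imaged by confocal laser-scanning microscopy (63× objective).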

SH-SY5Y [11] = experiment: Cytotoxicity against human SH-SY5Y cells assessed as cell death at 10 uM incubated for 72 hrs by propidium iodide staining based fluorescence assay; type: toxicity
How it was run: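 SH-SY5Y differentiated to neuron-like phenotype with 10 μM all-trans retinoic acid for 48 h, 20 000 cells/well. Compounds from DMSO stocks (DMSO ≤0.5 %) added, then 72 h exposure. Control wells lysed with 1 % Triton X-100 for 1 min, then all wells stained with propidium iodide for fluorescence read-out. Dead-cell proportion expressed relative to Triton X-100-treated control.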

Cholinesterase = Cholinesterase (Equus caballus, UniProt P81908); experiment: Inhibition of equine serum BChE using butyrylthiocholine as substrate by Ellman's method
Chain of Cholinesterase (P81908 whole entry): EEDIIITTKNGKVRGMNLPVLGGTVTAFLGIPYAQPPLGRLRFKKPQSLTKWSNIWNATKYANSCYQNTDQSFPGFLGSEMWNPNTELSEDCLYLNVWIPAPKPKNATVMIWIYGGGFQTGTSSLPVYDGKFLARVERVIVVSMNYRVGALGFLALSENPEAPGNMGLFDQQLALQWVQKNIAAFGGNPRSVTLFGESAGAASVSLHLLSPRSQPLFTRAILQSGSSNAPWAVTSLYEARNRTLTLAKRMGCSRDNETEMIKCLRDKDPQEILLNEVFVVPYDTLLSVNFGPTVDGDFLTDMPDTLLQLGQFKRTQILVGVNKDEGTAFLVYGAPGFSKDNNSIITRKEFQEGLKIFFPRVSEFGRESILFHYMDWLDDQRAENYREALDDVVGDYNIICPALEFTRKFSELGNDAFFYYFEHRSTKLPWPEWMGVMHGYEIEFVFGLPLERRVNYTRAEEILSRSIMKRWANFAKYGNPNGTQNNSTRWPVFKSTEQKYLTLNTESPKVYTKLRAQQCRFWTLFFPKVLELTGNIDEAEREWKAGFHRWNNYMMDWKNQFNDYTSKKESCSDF
How it was run: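 Equine serum BChE (0.2 U/mL final) with 40 μM butyrylthiocholine and 100 μM DTNB, modified Ellman spectrophotometry; compounds from DMSO diluted in water, five inhibitor concentrations; IC50 from regression of v0/vi versus inhibitor concentration; triplicate.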

SH-SY5Y [12] = experiment: Inhibition of MPP+ induced mitochondrial depolarization in human SH-SY5Y cells at 1 uM incubated for 2 hrs by JC10 staining based confocal laser scanning microscopy; type: functional
How it was run: (§6)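 ATRA-differentiated SH-SY5Y co-treated with 5 mM MPP+ and compound for 2 h; mitochondrial membrane potential by JC10 ratiometric red/green signal (plate) and confocal imaging of JC10-stained cells (50 000 cells/well slides); DMSO control set to 100 %; triplicates on three independent days.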

SH-SY5Y [13] = experiment: Inhibition of MPP+ induced superoxide radical production in human SH-SY5Y cells at 10 uM incubated for 24 hrs by microplate reader assay (reference value: 100%); type: functional
How it was run: (§7)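 Neuron-like SH-SY5Y co-treated with 5 mM MPP+ and compound for 24 h; centrifuged at 500 × g, medium replaced with 10 μM dihydroethidium in PBS for 30 min, fluorescence 500/580 nm; MPP+ signal set to 100 %; triplicates on at least four independent days.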

SH-SY5Y [14] = experiment: Neuroprotective activity against ATRA-differentiated and 3-NPA induced cell death in human SH-SY5Y cells assessed as cell death at 1 uM incubated for 48 hrs by propidium iodide staining based fluorescence assay (reference value: 100%); type: functional; how it was run: as §5
SH-SY5Y [15] = experiment: Neuroprotective activity against MPP+ induced cell death in human SH-SY5Y cells assessed as cell death at 1 uM incubated for 24 hrs by Cas-3, 7 staining based assay; type: functional
How it was run: (§8)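 Caspase-3/7 activation with Ac-DEVD-AFC substrate after 24 h co-treatment of neuron-like SH-SY5Y with compound and 5 mM MPP+; MPP+ signal set to 100 %; triplicates on at least three independent days.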

SH-SY5Y [16] = experiment: Neuroprotective activity against ATRA-differentiated and MPP+ induced cell death in human SH-SY5Y cells assessed as cell death at 10 uM incubated for 24 hrs by propidium iodide staining based fluorescence assay (reference value: 100%); type: functional; how it was run: as §3
SH-SY5Y [17] = experiment: Neuroprotective activity against MPP+ induced cell death in human SH-SY5Y cells assessed as cell death at 1 uM by YOPRO-1 staining based assay; type: functional; how it was run: as §2
SH-SY5Y [18] = experiment: Neuroprotective activity against MPP+ induced cell death in human SH-SY5Y cells assessed as cell death at 10 uM incubated for 24 hrs by Cas-3, 7 staining based assay; type: functional; how it was run: as §8
SH-SY5Y [19] = experiment: Potentiation of MPP+ induced toxicity in human SH-SY5Y cells assessed as increase in cell death at 10 uM; type: cell-based
How it was run: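 Neuron-like SH-SY5Y co-treated for 24 h with 5 mM MPP+, compound and CB2 inverse agonist AM630 or antagonist SR144528 at 0.1, 1 or 10 μM; CB2 ligands also tested alone and with MPP+; cell death read-out; triplicates on three independent days.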

SH-SY5Y [20] = experiment: Cytotoxicity against human SH-SY5Y cells at 10 uM; type: toxicity, cell-based
How it was run: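 SH-SY5Y differentiated to neuron-like phenotype with 10 μM all-trans retinoic acid for 48 h, 20 000 cells/well, then exposed to compound for 72 h (DMSO ≤0.5 %). Propidium iodide exclusion fluorescence; dead-cell proportion expressed relative to Triton X-100 (1 %, 1 min) lysed control.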

SH-SY5Y [21] = experiment: Inhibition of MPP+ induced mitochondrial depolarization in human SH-SY5Y cells at 0.1 to 1 uM incubated for 2 hrs by JC10 staining based confocal laser scanning microscopy; type: functional, cell-based; details: dose 0.1-1 µM; how it was run: as §6
SH-SY5Y [22] = experiment: Neuroprotective activity against MPP+ induced cell death in human SH-SY5Y cells assessed as decrease in PARP1 cleavage at 1 to 10 uM incubated for 24 hrs by immunoblotting analysis; type: functional, cell-based; details: dose 1-10 µM
SH-SY5Y [23] = experiment: Inhibition of MPP+ induced Akt phosphorylation at Ser473 residues in human SH-SY5Y cells at 1 to 10 uM incubated for 24 hrs by Western blotting analysis; type: cell-based; details: dose 1-10 µM
How it was run: (§9)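 ATRA-differentiated neuron-like SH-SY5Y co-treated with 5 mM MPP+ and compound for 24 h, lysed in RIPA buffer, SDS-PAGE, transfer to nitrocellulose, immunoblot for p-Akt (Ser473) and ERK1/2; HSP90 and β-actin loading controls; ECL chemiluminescence imaged by CCD camera.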

[24] = target: Mitogen-activated protein kinase; ERK1/ERK2 (Homo sapiens) (UniProt P27361+P28482); experiment: Inhibition of MPP+ induced ERK1/2 phosphorylation in human SH-SY5Y cells at 10 uM incubated for 24 hrs by Western blotting analysis; type: cell-based; how it was run: as §9
Chain of Mitogen-activated protein kinase; ERK1/ERK2 (Homo sapiens) (P27361 whole entry, looked up): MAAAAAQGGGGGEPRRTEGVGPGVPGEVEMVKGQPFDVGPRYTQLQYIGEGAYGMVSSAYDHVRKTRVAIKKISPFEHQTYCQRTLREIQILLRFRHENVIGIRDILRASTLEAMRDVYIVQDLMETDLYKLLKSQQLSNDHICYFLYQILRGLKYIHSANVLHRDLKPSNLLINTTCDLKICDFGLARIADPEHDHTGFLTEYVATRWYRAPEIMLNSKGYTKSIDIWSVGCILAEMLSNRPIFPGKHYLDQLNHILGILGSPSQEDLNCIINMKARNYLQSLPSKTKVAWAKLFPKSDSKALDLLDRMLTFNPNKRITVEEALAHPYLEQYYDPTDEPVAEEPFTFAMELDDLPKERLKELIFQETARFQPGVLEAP
Chain of Mitogen-activated protein kinase; ERK1/ERK2 (Homo sapiens) (P28482 whole entry, looked up): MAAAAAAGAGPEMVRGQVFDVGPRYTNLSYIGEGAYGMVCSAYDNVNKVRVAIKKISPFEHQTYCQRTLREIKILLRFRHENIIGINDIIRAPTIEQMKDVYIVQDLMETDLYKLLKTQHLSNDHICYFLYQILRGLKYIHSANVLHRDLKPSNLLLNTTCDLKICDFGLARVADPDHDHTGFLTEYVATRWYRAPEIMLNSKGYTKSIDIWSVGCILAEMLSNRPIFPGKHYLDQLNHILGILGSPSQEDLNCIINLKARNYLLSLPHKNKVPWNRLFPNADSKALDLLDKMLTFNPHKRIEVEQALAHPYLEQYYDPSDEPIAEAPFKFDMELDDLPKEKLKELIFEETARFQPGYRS

SH-SY5Y [25] = experiment: Inhibition of MPP+ induced mitochondrial depolarization in human SH-SY5Y cells at 0.1 uM incubated for 2 hrs by JC10 staining based confocal laser scanning microscopy; type: functional; how it was run: as §6
SH-SY5Y [26] = experiment: Inhibition of MPP+ induced superoxide radical production in human SH-SY5Y cells at 1 uM incubated for 24 hrs by microplate reader assay (reference value: 100%); type: functional; how it was run: as §7
SH-SY5Y [27] = experiment: Inhibition of MPP+ induced mitochondrial superoxide radical production in human SH-SY5Y cells at 0.1 to 10 uM incubated for 24 hrs by MitoSOX staining based microplate reader assay; type: functional, cell-based; details: dose 0.1-10 µM; how it was run: as §1

| SMILES | inhibition at 10 µM (SH-SY5Y [1]) | IC50 (Acetylcholinesterase) | Activity (SH-SY5Y [2]) | Activity (SH-SY5Y [3]) | Activity (SH-SY5Y [4]) | Activity (SH-SY5Y [5]) | Activity (SH-SY5Y [6]) | Activity (SH-SY5Y [7]) | Activity (SH-SY5Y [8]) | Ratio IC50 [9] | Activity (SH-SY5Y [11]) | IC50 (Cholinesterase) | inhibition at 1 µM (SH-SY5Y [12]) | inhibition at 10 µM (SH-SY5Y [13]) | Activity (SH-SY5Y [14]) | Activity (SH-SY5Y [15]) | Activity (SH-SY5Y [16]) | Activity (SH-SY5Y [17]) | Activity (SH-SY5Y [18]) | Activity (SH-SY5Y [19]) | also measured |
| --- | --- | --- | --- | --- | --- | --- | --- | --- | --- | --- | --- | --- | --- | --- | --- | --- | --- | --- | --- | --- | --- |
| Brc1ccc2nc3c(n2c1)C1(CCCC1)Nc1ccccc1-3 | 41.3% | 27 µM | 43.5% | 31.8% | 51.9% | 78.4% | 59.7% | 58.5% | 66.4% | 2.51 | 12.2% | 10.7 µM | 78.5% | 52.2% | 63.9% | 49.4% | 27.5% | 47.3% | 72.6% |  | inhibition (SH-SY5Y [10]): Active |
| Cc1ccc(Cn2nc(C(=O)N[C@@H]3C(C)(C)[C@@H]4CC[C@@]3(C)C4)cc2-c2ccc(Cl)c(C)c2)cc1 |  |  |  |  |  |  |  |  |  |  |  |  |  |  |  |  |  |  |  | Toxic | Activity (SH-SY5Y [20]): Non-Toxic |
| O=c1c2ccccc2[se]n1-c1ccccc1 [EBSELEN] | 63.3% | 12.7 µM | 53.4% | 80% | 59.2% | 118.7% | 132.9% |  | 99.5% | 1.05 | 18.3% | 12.1 µM |  | 57.1% | 112% |  | 27.5% |  |  |  | inhibition (SH-SY5Y [21]): inactive; Activity (SH-SY5Y [22]): Active; inhibition (SH-SY5Y [23]): inactive; inhibition [24]: inactive |
| COc1ccc(C(=O)c2c(C)n(CCN3CCOCC3)c3cc(I)ccc23)cc1 |  |  |  |  |  |  |  |  |  |  |  |  |  |  |  |  |  |  |  | > 12% | Activity (SH-SY5Y [20]): Toxic |
| Brc1ccc2nc3c(n2c1)C1(CCCCC1)Nc1ccccc1-3 | 58.8% | 20 µM | 58% | 56.5% | 64.7% | 97.7% | 59.5% |  | 94.8% | 1.02 | 12.3% | 19.6 µM | 100% | 65.6% | 88.4% |  | 33.9% |  | 55.8% |  | inhibition at 0.1 µM (SH-SY5Y [25]): 91.7% |
| Cc1ccn2c3c(nc2c1)-c1ccccc1NC31CCCCC1 |  | 16.4 µM |  | 38.2% |  | 75.5% | 55.2% | 65.4% | 60.8% | 1.57 | 11.4% | 10.4 µM | 100% |  | 62.6% | 52.6% | 75% | 58.1% |  |  | inhibition at 1 µM (SH-SY5Y [26]): 67.1%; inhibition (SH-SY5Y [27]): inactive; inhibition at 0.1 µM (SH-SY5Y [25]): 78.7% |
